The target in assay [1] is T1, Heparanase (Homo sapiens) (UniProt Q9Y251).
T1 sequence (whole entry): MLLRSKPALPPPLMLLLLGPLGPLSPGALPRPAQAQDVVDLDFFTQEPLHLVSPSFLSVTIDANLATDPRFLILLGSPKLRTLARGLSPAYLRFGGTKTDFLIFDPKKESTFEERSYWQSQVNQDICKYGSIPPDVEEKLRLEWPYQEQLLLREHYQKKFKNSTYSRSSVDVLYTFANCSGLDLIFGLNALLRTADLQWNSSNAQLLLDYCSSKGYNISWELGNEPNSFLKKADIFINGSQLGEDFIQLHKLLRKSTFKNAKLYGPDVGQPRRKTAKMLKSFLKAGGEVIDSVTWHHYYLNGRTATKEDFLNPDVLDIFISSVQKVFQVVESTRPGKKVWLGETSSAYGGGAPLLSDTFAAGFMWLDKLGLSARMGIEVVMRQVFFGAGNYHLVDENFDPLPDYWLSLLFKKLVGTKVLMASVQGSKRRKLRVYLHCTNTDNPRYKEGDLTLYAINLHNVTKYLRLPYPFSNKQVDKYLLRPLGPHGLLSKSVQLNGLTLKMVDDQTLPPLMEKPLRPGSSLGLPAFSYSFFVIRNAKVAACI
In words: Inhibition of recombinant heparanase (unknown origin) using biotin-cryptate-labeled heparan sulfate as substrate at 0.03 to 8 mg/ml preincubated for 15 mins prior to substrate challenge by TR-FRET assay. The method in brief: (§1)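 Recombinant heparanase was preincubated with compound at various concentrations for 15 min at 37 °C. It was then added to biotin-cryptate-labeled heparan sulfate substrate with streptavidin-XL665 for 1 h at 37 °C. Read-out was TR-FRET between europium cryptate and XL665.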
In general terms: In TR-FRET formats the signal depends on donor and acceptor labels being close together.

For assay [2], the target named is Bone morphogenetic protein 6 (Homo sapiens, UniProt P22004). In words: Binding affinity to human recombinant BMP6 by surface plasmon resonance assay. The method in brief:
(§2)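 Biotinylated low-molecular-weight heparin was captured on a neutravidin surface. Protein at varying concentrations was mixed with a hexasaccharide dilution series and injected. Free protein was read from a quadratic slope-vs-concentration standard curve. KD = [P_free][H_total]/[P_bound], averaged over three hexasaccharide concentrations.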
Background: In SPR one partner is held on a chip, and binding of the other changes the refractive index at the surface.

For assay [3], the target named is Stromal cell-derived factor 1 (Homo sapiens, UniProt P48061). The experiment in a line: Binding affinity to human recombinant CXCL12 by surface plasmon resonance assay. The method in brief: as §2
Stromal cell-derived factor 1, sequence (P48061 whole entry): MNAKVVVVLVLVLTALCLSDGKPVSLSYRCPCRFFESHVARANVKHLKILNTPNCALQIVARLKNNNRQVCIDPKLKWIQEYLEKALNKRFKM
The target in assay [4] is T1, Heparanase (Homo sapiens). The experiment in a line: Inhibition of recombinant heparanase (unknown origin) using biotin-cryptate-labeled heparan sulfate as substrate at 8.3 mg/ml preincubated for 15 mins prior to substrate challenge by TR-FRET assay. Put shortly: as §1
The target in another assay is T2, Interferon gamma (Homo sapiens, UniProt P01579).
T2 sequence (P01579 whole entry): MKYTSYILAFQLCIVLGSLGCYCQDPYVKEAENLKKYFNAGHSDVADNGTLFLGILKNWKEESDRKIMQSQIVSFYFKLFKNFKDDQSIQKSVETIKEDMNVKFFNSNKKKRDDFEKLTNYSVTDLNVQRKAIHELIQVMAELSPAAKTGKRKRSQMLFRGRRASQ
The experiment in a line: Binding affinity to human recombinant IFN-gamma by surface plasmon resonance assay. Put shortly: as §2

Assay [5] is described as follows: Binding affinity to human recombinant IL-23 by surface plasmon resonance assay. Put shortly:
as §2

Assay [6] addresses T1, Heparanase (Homo sapiens). In words: Inhibition of recombinant heparanase (unknown origin) using biotin-cryptate-labeled heparan sulfate as substrate at 4.2 mg/ml preincubated for 15 mins prior to substrate challenge by TR-FRET assay. Put shortly:
as §1

A further assay deals with C-C motif chemokine 2 (Homo sapiens, UniProt P13500). In words: Binding affinity to human recombinant CCL2 by surface plasmon resonance assay. The method in brief: as §2
C-C motif chemokine 2, sequence (P13500 whole entry): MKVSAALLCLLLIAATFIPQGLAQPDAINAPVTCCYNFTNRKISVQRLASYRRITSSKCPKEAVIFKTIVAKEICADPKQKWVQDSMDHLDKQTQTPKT
In the next assay the target is Protein Wnt-3a (Homo sapiens, UniProt P56704). In words: Binding affinity to human recombinant WNT3A by surface plasmon resonance assay. Put shortly: as §2
Protein Wnt-3a, sequence (P56704 whole entry): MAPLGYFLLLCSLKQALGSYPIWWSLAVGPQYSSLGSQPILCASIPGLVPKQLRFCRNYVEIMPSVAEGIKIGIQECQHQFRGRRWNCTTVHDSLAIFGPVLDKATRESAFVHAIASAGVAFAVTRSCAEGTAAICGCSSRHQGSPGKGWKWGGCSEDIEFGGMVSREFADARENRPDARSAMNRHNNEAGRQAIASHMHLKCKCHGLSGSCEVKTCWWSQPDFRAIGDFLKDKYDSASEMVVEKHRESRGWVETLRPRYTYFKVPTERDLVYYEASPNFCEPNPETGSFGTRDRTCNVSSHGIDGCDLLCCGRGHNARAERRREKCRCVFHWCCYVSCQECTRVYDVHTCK
The next assay has as its target T3, Platelet factor 4 (Homo sapiens, UniProt P02776).
T3 sequence (P02776 whole entry): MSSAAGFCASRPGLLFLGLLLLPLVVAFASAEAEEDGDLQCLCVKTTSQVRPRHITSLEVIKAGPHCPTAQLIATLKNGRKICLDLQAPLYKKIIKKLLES
The experiment in a line: Binding affinity to human recombinant CXCL4 by surface plasmon resonance assay. Put shortly:
as §2

Assay [7] has as its target Fibroblast growth factor 1 (Homo sapiens, UniProt P05230). The experiment in a line: Binding affinity to human recombinant FGF1 by surface plasmon resonance assay. Put shortly:
as §2

Assay [8] concerns the target T4, Secreted frizzled-related protein 1 (Homo sapiens, UniProt Q8N474).
T4 sequence (Q8N474 whole entry): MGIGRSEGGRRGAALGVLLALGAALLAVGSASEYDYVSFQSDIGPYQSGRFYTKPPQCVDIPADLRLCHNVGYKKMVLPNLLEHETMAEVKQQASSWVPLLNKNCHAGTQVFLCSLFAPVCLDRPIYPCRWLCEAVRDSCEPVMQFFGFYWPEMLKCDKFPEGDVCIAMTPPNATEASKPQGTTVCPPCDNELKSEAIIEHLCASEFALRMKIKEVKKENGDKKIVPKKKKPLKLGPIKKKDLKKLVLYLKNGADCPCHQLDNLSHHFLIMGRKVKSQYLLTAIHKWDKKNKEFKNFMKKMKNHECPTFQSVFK
The experiment in a line: Binding affinity to human recombinant sFRP1 by surface plasmon resonance assay. Put shortly: as §2

Each structure is given as a SMILES string. Active and inactive are the calls of the source. The calls are words filed in the database; no cut-off is given here.

Bone morphogenetic protein 6, sequence (P22004 375-513 limits assumed): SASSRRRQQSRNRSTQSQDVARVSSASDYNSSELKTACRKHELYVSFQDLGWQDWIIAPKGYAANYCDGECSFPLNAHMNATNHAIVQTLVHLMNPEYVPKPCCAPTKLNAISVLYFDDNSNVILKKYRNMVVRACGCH
Fibroblast growth factor 1, sequence (P05230 whole entry): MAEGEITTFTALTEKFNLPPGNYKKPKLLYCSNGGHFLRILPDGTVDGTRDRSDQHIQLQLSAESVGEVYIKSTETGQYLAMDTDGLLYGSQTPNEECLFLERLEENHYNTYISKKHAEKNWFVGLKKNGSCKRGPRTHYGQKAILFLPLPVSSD

On to `CCCCCO[C@H]1O[C@H](COS(=O)(=O)O)[C@@H](O[C@@H]2O[C@@H](C(=O)O)[C@@H](O[C@H]3O[C@H](COS(=O)(=O)O)[C@@H](O[C@@H]4O[C@@H](C(=O)O)[C@@H](O[C@H]5O[C@H](COS(=O)(=O)O)[C@@H](O[C@@H]6O[C@@H](C(=O)O)[C@@H](O)[C@H](O)[C@H]6OS(=O)(=O)O)[C@H](O)[C@H]5NC(C)=O)[C@H](O)[C@H]4OS(=O)(=O)O)[C@H](O)[C@H]3NC(C)=O)[C@H](O)[C@H]2OS(=O)(=O)O)[C@H](O)[C@H]1NC(C)=O`, for which the inhibition result in [1] is “Active”. Also, the values for the Kd in assay [2] and in assay [3] were 250000 µM and 77 µM, respectively. The Imax in assay [4] was found to be 30.7%.
For the compound `CCCCCO[C@H]1O[C@H](COS(=O)(=O)O)[C@@H](O[C@@H]2O[C@@H](C(=O)O)[C@@H](O[C@H]3O[C@H](COS(=O)(=O)O)[C@@H](O[C@@H]4O[C@@H](C(=O)O)[C@@H](O[C@H]5O[C@H](COS(=O)(=O)O)[C@@H](O[C@@H]6O[C@@H](C(=O)O)[C@@H](O)[C@H](O)[C@H]6OS(=O)(=O)O)[C@H](O)[C@H]5NC(C)=O)[C@H](O)[C@H]4OS(=O)(=O)O)[C@H](O)[C@H]3NS(=O)(=O)O)[C@H](O)[C@H]2O)[C@H](O)[C@H]1NC(C)=O`, the equilibrium dissociation constant (Kd) (commonly the equilibrium constant for the complex coming apart) on Interferon gamma turned out to be 7 µM; in [2], 9 µM; in [5] it was 4 µM; in [3], 24 µM; on C-C motif chemokine 2 it was 61 µM; at Protein Wnt-3a it was 18 µM. The Kd on Platelet factor 4 was determined as 3 µM. In addition, the Imax in assay [6] was found to be 47.2%.
Regarding `NCCCCCO[C@H]1O[C@H](CO)[C@@H](O[C@@H]2O[C@@H](C(=O)O)[C@@H](O[C@H]3O[C@H](CO)[C@@H](O[C@@H]4O[C@@H](C(=O)O)[C@@H](O[C@H]5O[C@H](CO)[C@@H](O[C@@H]6O[C@@H](C(=O)O)[C@@H](O)[C@H](O)[C@H]6OS(=O)(=O)O)[C@H](O)[C@H]5NS(=O)(=O)O)[C@H](O)[C@H]4OS(=O)(=O)O)[C@H](O)[C@H]3NS(=O)(=O)O)[C@H](O)[C@H]2OS(=O)(=O)O)[C@H](O)[C@H]1NS(=O)(=O)O`, in assay [1], the inhibition entry was “Active”. Further, the dissociation constant (Kd) at Interferon gamma stood at 10 µM; in assay [2], 250000 µM; in assay [5], 7 µM; in [7], 8 µM; in [8], 9 µM.
